Measurements from ChEMBL document CHEMBL1143769, “Ezetimibe analogs with a reorganized azetidinone ring: Design, synthesis, and evaluation of cholesterol absorption inhibitions” (2007).

Columns and labels:
Rattus norvegicus [1] = assay: Decrease in LDL-cholesterol levels in high-cholesterol diet fed Wistar rat at 4 mg/kg/day; assay type: functional; set-up: scale not given: the % may be the effect or the level left
In short: (§1)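 Rats fed a high-cholesterol, high-fat diet; drug suspended in 0.5% sodium carboxymethyl cellulose (40 mg/100 ml) and given intragastrically at 4 mg/kg/day. After a 16 h fast, tail blood was collected and serum total cholesterol and LDL-cholesterol measured. 8–18 rats per group; percent change calculated against high-cholesterol-diet animals.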

Rattus norvegicus [2] = assay: Decrease in total cholesterol levels in high-cholesterol diet fed Wistar rat at 4 mg/kg/day; assay type: functional; set-up: scale not given: the % may be the effect or the level left; in short: as §1

Compound: O=C1[C@H](c2ccc(F)cc2)[C@@H](c2ccc(O)cc2)N1CC[C@H](O)c1ccc(F)cc1
- Activity (Rattus norvegicus [1]): -22%
- Activity (Rattus norvegicus [2]): -26%

Compound: O=C1[C@H](c2ccc(F)cc2)[C@@H](c2ccc(O)cc2)N1CC[C@@H](O)c1ccc(F)cc1
- Activity (Rattus norvegicus [1]): -5%
- Activity (Rattus norvegicus [2]): -17%

Compound: O=C1[C@@H](c2ccc(F)cc2)[C@H](c2ccc(O)cc2)N1CC[C@@H](O)c1ccc(F)cc1
- Activity (Rattus norvegicus [1]): -35%
- Activity (Rattus norvegicus [2]): -18%

Compound: O=C1[C@@H](c2ccc(F)cc2)[C@H](c2ccc(O)cc2)N1CC[C@H](O)c1ccc(F)cc1
- Activity (Rattus norvegicus [1]): -29%
- Activity (Rattus norvegicus [2]): -25%

Compound: O=C1[C@H](CC[C@H](O)c2ccc(F)cc2)[C@@H](c2ccc(O)cc2)N1c1ccc(F)cc1 [EZETIMIBE]
- Activity (Rattus norvegicus [1]): -47%
- Activity (Rattus norvegicus [2]): -51%
